Measured values from different studies.
Protocols differ between the studies behind these lines.
Target: Serine/threonine-protein kinase tousled-like 2 (TLK2, Homo sapiens, UniProt Q86UE8)

COc1ncc2cc3ccccc3nc2c1C#N — remaining binding (cell-free assay, competition with immobilised ligand; 5 µM): 100%
COc1cnc(Nc2cccc(S(N)(=O)=O)c2)nc1N1CCN(c2ccccc2)CC1 — remaining binding (binding, competition with immobilised ligand; 1 µM): 96%
N[C@@H]1CCN(c2nccc(-c3cnn4ncccc34)n2)C1 — remaining binding (binding; 1 µM): 100%
O=C(c1ccc(Nc2nccc(-c3cc4ccccc4s3)n2)cc1)N1CCC(N2CCCC2)CC1 — remaining binding (binding, competition with immobilised ligand; 1 µM): 15%
C[C@@H]1CCN(c2nccc(-c3cnn4ncccc34)n2)C1 — remaining binding (binding; 1 µM): 100%
CO[C@@H](C)c1c(Nc2ccc([C@H](N(C)C(=O)C3CCS(=O)(=O)CC3)C(F)(F)F)cc2)cnc2cc(Cl)nn12 — remaining binding (cell-free assay, competition with immobilised ligand; 1 µM): 92%
O=C(NCCCN1CCOCC1)c1ccc(Nc2ncc(Cl)c(-c3ccc(Cl)s3)n2)cc1 — remaining binding (binding, competition with immobilised ligand; 1 µM): 77%
CCN1CCN(Cc2ccc(C(=O)Nc3ccc(C)c(Oc4ccc5c(c4)CC(=O)N5)c3)cc2C(F)(F)F)CC1 — remaining binding (binding, competition with immobilised ligand; 1 µM): 94%
FC(F)(F)Oc1cccc(-c2cnc3ccc(-c4ccncc4)nn23)c1 — remaining binding (binding, competition with immobilised ligand; 5 µM): 93%
O=C(Nc1c[nH]nc1C(=O)NC1CCNCC1)c1cc(F)cc(F)c1 — remaining binding (binding, competition with immobilised ligand; 1 µM): 98%
O=C(N[C@H]1CCCCC/C=C\C2C[C@@]2(C(=O)O)NC(=O)[C@@H]2C[C@@H](Oc3ccncc3)CN2C1=O)OC1CCCC1 (stereo partly drawn) — remaining binding (cell-free assay, competition with immobilised ligand; 1 µM): 100%
COc1ccnn2ncc(-c3ccnc(N(C)C)n3)c12 — remaining binding (binding; 1 µM): 100%
O=C(c1ccc(Nc2ncc(Cl)c(-c3ccc(Cl)s3)n2)cc1)N1CCC(N2CCCC2)CC1 — remaining binding (binding, competition with immobilised ligand; 1 µM): 29%
CNC(=O)Nc1ccc2c(c1)[C@@]1(CC2)OC(=O)N(CC(=O)N(Cc2ccc(F)cc2)[C@@H](C)C(F)(F)F)C1=O — remaining binding (cell-free assay, competition with immobilised ligand; 1 µM): 100%
C=CC(=O)N1CCC(C(=O)NCC(=O)N2CCN(c3nc(-c4cnc(N)nc4C(F)F)nc(N4CCOCC4)n3)CC2)CC1 — remaining binding (binding, competition with immobilised ligand; 1 µM): 100%
O=C(Nc1cccnn1)N1CCC(=Cc2cccc(Oc3ccc(C(F)(F)F)cn3)c2)CC1 — remaining binding (cell-free assay, competition with immobilised ligand; 1 µM): 100%
c1cnn2ncc(-c3ccnc(N4CCC45COC5)n3)c2c1 — remaining binding (binding; 1 µM): 100%
O=C(N1CCS(=O)(=O)CC1)N1C[C@H](c2ccc(OC(F)(F)F)cc2)C[C@H](c2nc(C3CC3)no2)C1 — remaining binding (cell-free assay, competition with immobilised ligand; 1 µM): 100%
CN(C)c1nccc(-c2cnn3ncccc23)n1 — remaining binding (binding; 1 µM): 100%
N#CC1(c2ccccn2)CCN(Cc2cc(C(=O)N3CCCC3)c(=O)n3ccccc23)CC1 — remaining binding (cell-free assay, competition with immobilised ligand; 1 µM): 100%
Cc1cnn2ncc(-c3ccnc(N(C)C)n3)c2c1 — remaining binding (binding; 1 µM): 100%
